Compound activity as filed in PubChem.
HSP90 inh = HSP90 inhibitors, primary screen, cell lysate, luminescence | AID 1789, 2009 | Heat shock protein HSP 90 (rabbit reticulocyte lysate; luciferase refolding) | inhibition, % at 5.6 µM | Rabbit reticulocyte lysate, luciferase refolding luminescence, 3 h | actives 0.91% (n = 290,000);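 active = inhibition above the screen-wide mean plus 3 SD, computed separately per campaign, cut at about 16% in these data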;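 also: inhibitors lower the luminescence because luciferase stays unfolded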
SENP8 block-1 = SENP8 protease inhibitors, primary screen, biochemical, luminescence. Sentrin-specific protease 8 (Homo sapiens), Q96LD8. purified SENP8, Z-RLRGG-aminoluciferin cleavage. inhibition, % at 10 µM. actives 1.2% (n = 330,000); in the data active = inhibition above about 50%
Target sequence (Q96LD8 whole entry, looked up): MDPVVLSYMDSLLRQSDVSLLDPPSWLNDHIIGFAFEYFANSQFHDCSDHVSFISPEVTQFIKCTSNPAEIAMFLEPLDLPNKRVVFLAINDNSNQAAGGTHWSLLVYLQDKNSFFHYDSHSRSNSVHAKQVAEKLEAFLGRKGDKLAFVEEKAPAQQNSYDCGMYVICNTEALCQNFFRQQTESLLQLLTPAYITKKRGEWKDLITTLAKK
SENP1 inh = human SENP1 catalytic domain inhibitors, primary screen, biochemical, FRET, uHTS; Sentrin-specific protease 1 (Homo sapiens), Q9P0U3; recombinant SENP1 catalytic domain, CyPet-SUMO1-YPet FRET cleavage; inhibition, % at 10 µM; actives 0.21% (n = 360,000);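 active = inhibition at least 30% at 10 µM, raw YFP signal under a set limit, fluorescence ratio 0.5 to 1.5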
Target sequence (Q9P0U3 419-644 limits assumed): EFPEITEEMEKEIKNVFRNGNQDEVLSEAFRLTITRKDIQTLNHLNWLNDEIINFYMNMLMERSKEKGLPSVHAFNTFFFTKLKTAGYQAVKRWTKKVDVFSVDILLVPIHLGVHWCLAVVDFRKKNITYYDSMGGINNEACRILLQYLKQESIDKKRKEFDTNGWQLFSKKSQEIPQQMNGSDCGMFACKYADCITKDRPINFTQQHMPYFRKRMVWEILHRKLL
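Test system: human SENP1 catalytic domain; medium: Tris pH 8 buffer plus EDTA, NaCl, BME, BSA, NP40, catalase; incubation: 50 min reaction at room temperature; technique: FRET, CFP and YFP emission; controls: no-enzyme low control and enzyme-plus-DMSO high control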
SENP6 block = SENP6 protease inhibitors, primary screen, biochemical, luminescence, uHTS. inhibition, % at 10 µM. Recombinant SENP6 catalytic domain, aminoluciferin luminescence. actives 1.8% (n = 330,000);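 active = inhibition above about 50% at the single tested dose, limit read from the data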
SENP7 block = SENP7 protease inhibitors, primary screen, biochemical, luminescence, uHTS | Sentrin-specific protease 7 (Homo sapiens), Q9BQF6 | recombinant SENP7, Z-RLRGG-aminoluciferin luminescence, 40 min | inhibition, % at 5 µM | actives 1.5% (n = 330,000) | AID 434973, 2010;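 active = inhibition above about 50% at the single test dose, limit read from the data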
SENP8 block-2 = human SENP8 protease inhibitors, primary screen, biochemical, fluorescence, Nedd8 protein substrate, uHTS; recombinant SENP8; inhibition, % at 20 µM; actives 0.64% (n = 360,000); AID 602440, 2012; in the data active = inhibition mostly above about 40%, no sharp cut-off; inactive = mostly below about 27%
SENP8 inh conf = human SENP8 protease inhibitors, confirmation, biochemical, Nedd8 protein substrate, single concentration. actives 15% (n = 1,400). shares compounds with SENP8 block-2. inhibition, % at 25 µM. purified SENP8, Nedd8-AMC/pro-Nedd8 cleavage fluorescence, 30 min; in the data active = inhibition mostly above about 39%, no sharp cut-off; inactive = mostly below about 34%
Large screens that a line does not name were inactive (follow-up assays come after a bar, where shown). Sampled rows, rich in hits. Any-hit rate of the full collection: about 2.9%.

Nc1n[nH]c(N)c1N=Nc1ccccc1	none
O=C(c1ccc(NS(=O)(=O)c2cccc(F)c2)cc1)N1CCCC1	none
Fc1ccc2nc(Nc3nc4cc5c(cc4s3)OCO5)sc2c1	none
COc1ccc(CCNC(=O)CSc2nc(=O)n3cc(C)ccc3n2)cc1OC	SENP8 block-2 62 (no result: HSP90 inh) | SENP8 inh conf inactive
CCn1c(SCc2cccc(C(=O)O)c2)nnc1-c1ccccc1	SENP8 block-2 48.1 | SENP8 inh conf inactive
Cc1cc(=O)[nH]c(SCC(=O)Nc2ccc(N3CCCCC3)cc2)n1	none (no result: HSP90 inh)
O=C(NCc1cccs1)C(=O)c1cn(CC(=O)N2CCOCC2)c2ccccc12	none
CC(C)C[C@H](N)C(=O)N1CCC(C(=O)N[C@H](C(=O)NC(C)c2ccccc2)C(C)C)CC1 (stereo partly drawn)	SENP8 block-2 42.0 | SENP8 inh conf inactive
O=C(Nc1ccc(Cl)cc1)C1=Cc2cc(Cl)ccc2OC1	none
N=C1C(c2nc3ccccc3c(=O)[nH]2)=C(O)CN1c1ccccc1	none (no result: SENP8 block-1, SENP1 inh, SENP6 block, SENP7 block, SENP8 block-2)
COC(=O)[C@]1(Cc2ccccc2)N[C@H](CN(C)C(=O)Nc2ccc(Cl)cc2)[C@@H]2C(=O)N(Cc3ccccc3)C(=O)[C@@H]21	none (no result: HSP90 inh)
Cc1cc(OCC(=O)Nc2ccc(Br)cc2)cc2c1C(=O)CC(C)(C)O2	SENP8 block-2 40.6 | SENP8 inh conf inactive
O=C(Nc1nncs1)c1cc2c(s1)CCC2	none
COc1cc(/C=C2\SC(=S)N(NC(=O)c3ccc(O)c(OC)c3)C2=O)ccc1O	none
COc1ccccc1CNC(=O)[C@H](C)N1C(=O)N2CCc3c([nH]c4ccccc34)[C@@]2(C)C1=O	SENP8 block-2 42.8 | SENP8 inh conf inactive
Cc1nc2ccc(NC(=O)c3cc([N+](=O)[O-])cc([N+](=O)[O-])c3Cl)cc2s1	SENP8 block-2 41 (no result: SENP8 block-1, SENP6 block, SENP7 block) | SENP8 inh conf inactive
Cc1onc(-c2ccccc2)c1C(=O)OCC(=O)NC(C)c1ccc(Cl)cc1 (stereo not drawn)	none (no result: HSP90 inh)
COCc1[nH][nH]c(=O)c1C=Nc1ccc(Cl)cc1	SENP8 block-2 48 | SENP8 inh conf inactive
CC(C)Cn1c(N)c(C(=O)COC(=O)CCNS(=O)(=O)c2ccccc2)c(=O)n(C)c1=O	none (no result: HSP90 inh)
Cc1ccc(C)c(Oc2cc(NN3CCCCC3)c([N+](=O)[O-])cc2[N+](=O)[O-])c1	SENP8 block-2 42 | SENP8 inh conf inactive
NC(=O)c1nnn(-c2cccc(C(F)(F)F)c2)c1-c1ccccc1	none
NS(=O)(=O)c1ccc(N/N=C/c2ccc[nH]2)c([N+](=O)[O-])c1	SENP8 block-2 35 | SENP8 inh conf inactive
COc1ccc2cc3cc(C(=O)N4CCN(C5CCCCC5)CC4)oc3nc2c1	none
O=C(Oc1ccccc1[N+](=O)[O-])c1cccnc1	SENP8 block-2 46 | SENP8 inh conf inactive
CCN(C(=O)COC(=O)c1cnc(C)cn1)C1CCCCC1	SENP8 block-2 40 | SENP8 inh conf inactive
Cc1ccc(C(=O)NCC(=O)OCC(=O)N2CCCc3ccccc32)cc1	SENP8 block-2 55 | SENP8 inh conf inactive
Nc1nnc(-c2ccc([N+](=O)[O-])o2)s1	SENP8 block-2 37 (no result: HSP90 inh, SENP8 block-1, SENP6 block, SENP7 block) | SENP8 inh conf inactive
COCCCNC(=O)c1ccc2c(c1)OCO2	SENP8 block-2 44.6 | SENP8 inh conf inactive
COc1ccc(CNC(=O)[C@@H](NC(=O)C2CCN(C(=O)[C@@H](N)CC(C)C)CC2)C(C)C)cc1	SENP8 block-2 51.6 | SENP8 inh conf inactive
CCC(C)N(C(=O)COC(=O)c1ccc(N)c([N+](=O)[O-])c1)C1CCS(=O)(=O)C1 (stereo not drawn)	none (no result: HSP90 inh, SENP8 block-1, SENP6 block, SENP7 block)
CC(=O)Nc1ccc(NC(=O)Nc2ccccc2)cc1	none
